Compound activity as filed in PubChem.
DENV2 CPE rescue = inhibitors of DENV2 cytopathic effect. DENV2-infected cells, cytopathic effect rescue, plate reader. CPE inhibition, % at 9.99 µM. actives 1.7% (n = 350,000); in the data active means CPE inhibition above about 20%, passing the limit was not always enough; inconclusive means no clear call, values can overlap the other calls; tested in BHK-21 cells;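 further: 0% = median of neutral control wells and 100% = median of positive control wells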
SIRT5 block = sirtuin-5 (human) deacylase inhibition; actives 1.1% (n = 330,000); inhibition, % at 15 µM; Purified SirT5, succinyl-peptide AMC, trypsin-coupled fluorescence; Q9NXA8; in the data active means inhibition above about 15%; inconclusive means no clear call, values can overlap the other calls
MLL AF4-AF9 inh = blocks AF4 peptide binding to human AF9; AlphaScreen, biotin-AF4 peptide binding to FLAG-AF9; inhibition, % at 10 µM; AID 651704; P42568; actives 0.47% (n = 350,000);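 active means every replicate reaching a set inhibition limit, whatever the replicate mean, cut at about 25% in these data; inconclusive means mean inhibition reaches that limit but some replicates miss it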;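 further: 0% = plate neutral control median and 100% = total signal loss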
Target sequence (P42568 whole entry, looked up): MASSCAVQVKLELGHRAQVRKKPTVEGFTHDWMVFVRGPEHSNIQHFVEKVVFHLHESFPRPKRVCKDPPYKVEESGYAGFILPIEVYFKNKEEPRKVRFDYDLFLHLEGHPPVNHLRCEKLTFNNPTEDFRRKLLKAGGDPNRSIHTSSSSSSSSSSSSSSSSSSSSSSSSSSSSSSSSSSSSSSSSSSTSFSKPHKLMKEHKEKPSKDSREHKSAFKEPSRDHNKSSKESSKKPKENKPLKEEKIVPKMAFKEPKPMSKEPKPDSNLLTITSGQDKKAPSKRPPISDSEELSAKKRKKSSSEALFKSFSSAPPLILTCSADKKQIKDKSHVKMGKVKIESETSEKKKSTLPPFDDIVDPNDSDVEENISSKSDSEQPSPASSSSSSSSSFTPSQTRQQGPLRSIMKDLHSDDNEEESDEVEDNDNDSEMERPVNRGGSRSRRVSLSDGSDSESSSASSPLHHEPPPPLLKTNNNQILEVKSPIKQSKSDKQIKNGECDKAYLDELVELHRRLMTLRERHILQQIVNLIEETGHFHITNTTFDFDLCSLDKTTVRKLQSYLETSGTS
S100A4 inh HTS = blocks human S100A4 binding to myosin IIA peptide; P26447; S100A4/TAMRA-MyoIIA peptide fluorescence polarization; inhibition, % at 10.7 µM; actives 0.14% (n = 360,000);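 active means mean inhibition of at least 70% across replicates, with every replicate also reaching that level; inconclusive means mean inhibition reaches 70% but some replicates fall short; inactive means mean inhibition below 70%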
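Compound dosing: one dose per compound; test system: human S100A4 monomer with TAMRA-labelled myosin IIA peptide; probe or stimulus: TAMRA-labelled myosin IIA heavy-chain peptide probe, 5 nM; medium: HEPES buffer with Ca2+, pH 7.2; schedule: 5 min incubation before reading; benchmarks: neutral control DMSO, positive control TFP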
CaV13 ICDI inh = Disruptors of the CACNA1D IQ motif to Ca2+-dependent inactivation inhibitor domain association, primary screening, Förster resonance energy transfer in intact living …. HEK cells, CFP/YFP FRET ICDI-IQ, plate reader, 10 min; percent FRET-ratio fall versus neutral wells. inhibition, % at 12.3 µM. actives 0.098% (n = 340,000). AID 743397;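 active means mean replicate inhibition of at least 30% and at least 1% of replicates passing that level; inconclusive means only one of the two criteria is met; inactive means neither criterion is met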;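 further: 0% = median of the neutral control wells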
* marks the source's active call; other numbers are inactive results; ? = inconclusive; . = not tested or not shown. Shown are actives, neighbours in structure and some others; about 2.7% of the full set was active somewhere.

SMILES	DENV2 CPE rescue	SIRT5 block	MLL AF4-AF9 inh	S100A4 inh HTS	CaV13 ICDI inh
O=C(NCCN1CCCC1)[C@H]1[C@H](CO)[C@H]2Cn3c(cccc3=O)[C@@H]1N2C(=O)c1ccccc1	5	-4	0	.	.
C[C@H]1CN([C@@H](C)CO)C(=O)CCCn2cc(nn2)CO[C@H]1CN(C)Cc1ccc(C(=O)O)cc1	25*	-4	-1	-2	.
Cc1cc(C(=O)Nc2ccc3c(c2)C(=O)N(C)[C@H]2CC[C@@H](CC(=O)N[C@@H](C)c4ccccc4)O[C@@H]2CO3)no1	-8	1	1	0	.
CC(C)NC(=O)N1[C@@H]2CN(C(=O)Nc3ccccc3)c3ccccc3[C@@H]2[C@@H]1CO	-4	-1	1	5	.
Cc1noc(C)c1NC(=O)N(C)C[C@@H]1OCCCC[C@H](C)Oc2ccc(NC(=O)CCC(F)(F)F)cc2C(=O)N([C@@H](C)CO)C[C@H]1C	-11	-11	1	9	.
O=C(COC(=O)c1cc(Cl)ccc1[N+](=O)[O-])NC1CC1	10	16*	-1	4	-3
C[C@H]1CN([C@@H](C)CO)C(=O)c2c(c3ccccc3n2C)-c2ccccc2CO[C@H]1CN(C)CC1CC1	3	5	-2	2	.
CC1(C(=O)NS(=O)(=O)c2ccccc2)CCN1C(=O)Cc1cccs1 (configuration not stated)	?	2	2	-1	-18
CO[C@H]1CN(C)C(=O)c2cc(NC(=O)c3cc(C)on3)ccc2OC[C@H](C)N(C(C)=O)C[C@@H]1C	6	1	2	44	.
CCCNC(=O)N1C[C@@H](O)COC[C@H]2O[C@@H](CC(=O)N[C@H]3CCN(Cc4ccccc4)C3)CC[C@@H]21	-4	.	.	.	.
COc1cc(C=NNc2ccc(S(=O)(=O)Nc3ccccc3C(=O)O)cc2[N+](=O)[O-])ccc1O	3	22*	9	1	-2
C[C@@H]1CCCCO[C@H](CN(C)C(=O)Nc2ccc3c(c2)OCO3)[C@@H](C)CN([C@@H](C)CO)C(=O)c2cc(NS(=O)(=O)c3ccc(F)cc3)ccc2O1	15	.	.	.	.
CCOP(=O)(OCC)C1NC(=O)N(c2ccccc2)C1=O (configuration not stated)	-2	30*	-10	-1	-19
C[C@@H]1CN([C@H](C)CO)C(=O)c2c(c3ccccc3n2C)-c2ccccc2CO[C@@H]1CN(C)Cc1ccc(C(=O)O)cc1	-2	-2	0	15	.
CO[C@H]1CN(C)C(=O)c2ccc(NC(=O)C3CCCC3)cc2OC[C@@H](C)N(CCC(F)(F)F)C[C@H]1C	2	7	28*	11	.
O=C(NC1CCCC1)N[C@@H]1CC[C@H](CC(=O)N2CCOCC2)O[C@H]1CO	7	25*	2	1	.
CC(C)NC(=O)N1[C@H](C(=O)N2CCOCC2)[C@@H](CO)[C@@H]2Cn3c(ccc(-c4ccc(F)cc4)c3=O)[C@@H]21	5	-18	2	-9	.
CNC(=O)C[C@H]1CC[C@H]2[C@H](COc3ccc(NC(=O)c4cscn4)cc3C(=O)N2C)O1	-1	.	.	.	.
COc1ccc(NC(=O)N[C@H]2CC[C@@H](CCn3cc(C4(O)CCCC4)nn3)O[C@@H]2CO)cc1	93*	0	-1	4	.
C[C@@H]1CCCCO[C@H](CN(C)CC2CC2)[C@H](C)CN([C@@H](C)CO)C(=O)c2cc(NS(=O)(=O)c3cccs3)ccc2O1	42*	5	-9	-62	.
CO[C@@H]1CN(C)C(=O)c2cc(NC(=O)c3cccc(F)c3)ccc2OC[C@@H](C)N(CC2CC2)C[C@@H]1C	2	1	-8	0	.
CN(CC(=O)Nc1ccc(S(N)(=O)=O)cc1)Cc1ccccc1F	11	21*	0	14	-4
C[C@H](CO)N1C[C@H](C)[C@H](CN(C)Cc2ccncc2)Oc2ccc(NC(=O)Cn3cnnn3)cc2CC1=O	23*	1	-18	-3	.
O=C1NC(Cc2ccccc2)c2nc3ccc(Cl)cc3c(=O)n2-c2ccccc21 (configuration not stated)	68*	0	4	-2	-9
CCCS(=O)(=O)N1CCN(C2Cc3ccccc3C2)CC1	0	17*	4	-6	-6
SMILES	DENV2 CPE rescue	SIRT5 block	MLL AF4-AF9 inh	S100A4 inh HTS	CaV13 ICDI inh
N=C1/C(=C/c2ccc(-c3cccc(C(=O)O)c3)o2)C(=O)N=C2SC(CC(=O)N3CCOCC3)=NN12	8	22*	-11	3	-3
CC(C)(C)c1ccc(C(=O)NNc2cc(N3CCOCC3)nc(N3CCOCC3)n2)cc1	8	-1	1	-6	0
CN(C)c1ccc(/C=C(\C#N)C(=O)c2ccccc2)cc1	3	-9	1	-10	-6
COc1cccc(CNC(=O)C[C@H]2C=C[C@H](NC(=O)C3CCOCC3)[C@@H](CO)O2)c1	21*	-1	-1	11	.
CN(C)S(=O)(=O)c1cccc(NC(=O)c2cc3c(=O)n4ccccc4nc3s2)c1	-2	16*	-1	-1	-13
O=C(O)c1ccc(NS(=O)(=O)c2ccc3c(c2)C2C=CCC2C(c2ccccc2F)N3)cc1 (configuration not stated)	1	51*	4	-3	-88
COc1ccc(OC)c(S(=O)(=O)N2CCN(c3ncccn3)CC2)c1	-1	-6	2	-7	-4
O=C(NCCc1ccccc1)c1ccccc1NC(=O)C1CCCCC1C(=O)O (configuration not stated)	44*	14	1	5	-6
COc1cc(/C=C/C(=O)NC(=O)c2ccccc2O)ccc1OC(C)=O	73*	.	0	-5	.
OC[C@@H]1[C@@H](c2ccc(-c3ccccc3)cc2)[C@H]2CN(CCC(F)(F)F)CCCCN12	20*	-2	9	10	.
CCCC(=O)Nc1ccc2c(c1)OC[C@H](C)N(C)C[C@H](C)[C@H](OC)CN(C)C2=O	0	-7	-3	-1	.
CCOC(=O)c1oc2ccc(S(=O)(=O)n3nc(-c4ccc(Cl)cc4)cc3N)cc2c1C	-1	3	2	-3	-7
CC(=O)c1cccc(N(CC(=O)NC2CCCCC2)C(=O)c2csnn2)c1	2	-4	34*	-2	-3
CO[C@@H](C(=O)N(C)C[C@H]1OCc2ccccc2-c2ccccc2C(=O)N([C@@H](C)CO)C[C@@H]1C)c1ccccc1	-2	19*	-3	-29	.
C[C@@H]1CN([C@@H](C)CO)C(=O)c2cc(NS(=O)(=O)c3cn(C)cn3)ccc2O[C@@H](C)CCCCO[C@H]1CN(C)Cc1ccncc1	70*	0	-4	-9	.
